{"source": "PubChem BioAssay AID1296", "about": "(Columbia University Molecular Screening Center, 2008)", "note": "The campaign covered roughly 130,000 compounds. About 1,000 (0.77%) were called active. Roughly 1% stayed inconclusive and do not appear here.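 The calls were made as follows: active = activation at 2 µM above a set limit, confirmed on inspection of the cell images; inconclusive = above the set limit but not confirmed on image inspection; inactive = the rest.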 The full list was thinned out, with actives kept by preference.", "data": [{"assay": "insulin gene promoter stimulation in islet cells – imaging, TRM-6 cells (human fetal islet line), eGFP reporter, cell count, primary screen (AID 1296;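 as to activation: share of cells whose green reporter signal exceeds an intensity cutoff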)", "settings": "at 2 µM; activation: stronger effect = higher value, plate-scaled: unstimulated 0, stimulated control 100; normalized cell count: measured here: cell count (toxicity)", "how_it_was_run": "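test system = TRM-6 insulin promoter–eGFP reporter cells | benchmarks = stimulated versus unstimulated wells as plate controls | read-out basis = percent cells above green-intensity threshold, converted to percent activation versus plate controls | detection = fixed-cell fluorescence microscopy, eGFP plus Hoechst | incubation = tamoxifen pre-incubation 15 h overnight, then compound exposure 48 h at 37 °C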", "units": {"normalized cell count": "%"}, "values": [{"smiles": "CC1=NNC(=O)C1CCC(=O)N/N=C\\c1ccc(Cl)c(Cl)c1", "note": "(stereo unspecified)", "activation": "0% (inactive)", "normalized cell count": 124}, {"smiles": "N#C/C(=C\\c1ccc(N2CCOCC2)o1)C(=O)N1CCOCC1", "activation": "7.41% (inactive)", "normalized cell count": 99.1}, {"smiles": "O=C(CSc1nc2ccc([N+](=O)[O-])cc2[nH]1)c1ccc(Cl)cc1", "activation": "-3.7% (inactive)", "normalized cell count": 85.9}, {"smiles": "Cc1ccc2cc3cc(C(=O)N4CCCCCC4)oc3nc2c1", "activation": "183% (active)", "normalized cell count": 233}, {"smiles": "Cc1cccc(-n2cc(CN3CCN(C(=O)c4ncn[nH]4)CC3)c(-c3cccc(F)c3)n2)c1", "activation": "0% (inactive)", "normalized cell count": 108}, {"smiles": "CC(CNC(=O)c1ccc(N)cc1)NC(=O)c1ccc(N)cc1", "note": "(stereo unspecified)", "activation": "2.33% (inactive)", "normalized cell count": 108}, {"smiles": "Cc1ccnc(NC(=O)Cn2ccc([N+](=O)[O-])n2)c1", "activation": "5.71% (inactive)", "normalized cell count": 124}, {"smiles": "CCCOCC(O)CC(CC)C(=O)NNC(=S)Nc1ccccc1", "note": "(stereo unspecified)", "activation": "0% (inactive)", "normalized cell count": 106}, {"smiles": "CC1C/C(=N/NC(=O)c2cccs2)CC(C)(C)C1", "note": "(stereo unspecified)", "activation": "7.25% (inactive)", "normalized cell count": 112}, {"smiles": "CCC(C)(C(=O)NC1CCCCC1)N(C)C(=O)c1ccc2c(c1)OCO2", "note": "(stereo unspecified)", "activation": "8.57% (inactive)", "normalized cell count": 95.1}, {"smiles": "CC(C)COP(=O)(c1ccc(N(C)C)cc1)C(Nc1ccccc1)c1cccnc1", "note": "(stereo unspecified)", "activation": "2.94% (inactive)", "normalized cell count": 145}, {"smiles": "CCN(CC(=O)Nc1ccc(Cl)c(S(=O)(=O)N(C)C)c1)Cc1nc2ccccc2c(=O)[nH]1", "activation": "8.33% (inactive)", "normalized cell count": 83.9}, {"smiles": "Cc1cccc(C(=O)Nc2ccc(C(=O)/C=C/c3cccs3)cc2)c1", "activation": "9.3% (inactive)", "normalized cell count": 81.7}, {"smiles": "COc1ccc(CS(=O)/C(Cl)=C(/Cl)C(=O)Nc2ccc(OC)nc2)cc1", "note": "(stereo unspecified)", "activation": "669% (active)", "normalized cell count": 10.6}, {"smiles": "N#C/C(=C\\C1=C(N2CCOCC2)C(=C\\c2ccccc2)/CC1)C(=O)Nc1ccccc1F", "activation": "525% [fluoresces] (active)", "normalized cell count": 109}, {"smiles": "Cc1cc(C)cc(NC(=O)CSc2ccccc2)c1", "activation": "525% (active)", "normalized cell count": 53.5}, {"smiles": "Cc1onc(C(=O)NN)c1C(=O)N1CCN(C(c2ccccc2)c2ccccc2)CC1", "activation": "-81.8% (inactive)", "normalized cell count": 29.3}, {"smiles": "COc1cc(OC)cc(-c2nc3ccccc3c(=O)n2NC(=O)c2cccnc2Cl)c1", "activation": "-5.56% (inactive)", "normalized cell count": 107}, {"smiles": "CCOc1cc(/C=C2/C(=N)N3OC(C)=CC3=NC2=O)ccc1OC", "activation": "6.67% (inactive)", "normalized cell count": 55.1}, {"smiles": "CCN1CCN(C(C(=O)NC2CCCC2)c2cc3c(cc2[N+](=O)[O-])OCO3)CC1", "note": "(stereo unspecified)", "activation": "6.67% (inactive)", "normalized cell count": 84.9}, {"smiles": "Cc1cc(C)cc(NC(=O)c2cccc(NC(=O)C3C4CC5OC(=O)C3C5C4)c2)c1", "note": "(stereo unspecified)", "activation": "76.7% (active)", "normalized cell count": 85.6}, {"smiles": "CC(O)c1nc2ccccc2n1Cc1ccc([N+](=O)[O-])cc1", "note": "(stereo unspecified)", "activation": "-2.94% (inactive)", "normalized cell count": 149}, {"smiles": "Cc1nnc(SCc2cccc(Cl)c2)n(N)c1=O", "activation": "508% (active)", "normalized cell count": 36.8}, {"smiles": "O=C(NC1CC1)c1cccc(Br)c1", "activation": "-3.12% (inactive)", "normalized cell count": 91.1}, {"smiles": "Cc1nn(-c2ccccc2)c(C)c1NC(=O)COc1ccc(Cl)cc1Cl", "activation": "3.7% (inactive)", "normalized cell count": 120}, {"smiles": "O=C(COc1ccccc1)N1CCc2ccccc2C1", "activation": "3.45% (inactive)", "normalized cell count": 131}, {"smiles": "CC1(C)CC(=O)C(N=Nc2ccc(S(=O)(=O)N3CCCCCC3)cc2)=C(O)C1", "activation": "0% (inactive)", "normalized cell count": 78.9}, {"smiles": "O=C(CN1CCOCC1)N1CCCc2c1c(=O)oc1ccc(OCc3ccccc3)cc21", "activation": "21.5% (inactive)", "normalized cell count": 118}, {"smiles": "COCCCNCCOCCOc1ccc(Cl)cc1Br", "activation": "6.67% (inactive)", "normalized cell count": 166}, {"smiles": "N#Cc1ccc(Oc2cc(C(F)(F)F)nc(-c3ccccn3)n2)cc1", "activation": "-9.09% (inactive)", "normalized cell count": 91.7}, {"smiles": "O=C(CCCN1C(=O)CCC1=O)Nc1ccc(Cl)c(C(F)(F)F)c1", "activation": "444% (active)", "normalized cell count": 46.3}, {"smiles": "Cc1cccc(C(=O)N2CCCN(C(=O)c3cccc(C)c3)CC2)c1", "activation": "3.23% (inactive)", "normalized cell count": 110}, {"smiles": "COc1ccc(C2CC(c3cccs3)Nc3nnnn32)cc1", "note": "(stereo unspecified)", "activation": "-78.6% (inactive)", "normalized cell count": 120}]}]}
